Source: ChEMBL document CHEMBL4359878, “Discovery of 4-piperazinyl-2-aminopyrimidine derivatives as dual inhibitors of JAK2 and FLT3” (Eur J Med Chem, 2019)

Experiments:
HEL [1] = assay: Antiproliferative activity against human HEL cells assessed as growth inhibition after 72 hrs by CCK-8 assay; assay type: functional
How it was run: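 CCK-8 viability readout. Cells were cultured in RPMI 1640 with 10% FBS and 1% penicillin/streptomycin and seeded at 3000 (HEL), 5000 (MV4-11) or 3000 (HL60) cells/well. Increasing compound concentrations were applied for 72 h, then CCK-8 was added for a further 3 h and absorbance read at 450 nm. Inhibition = (1−A_sample/A_control)×100, normalized to DMSO controls. Value is the mean of three independent measurements, obtained by curve fitting.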

HEL [2] = assay: Induction of cell cycle arrest in human HEL cells assessed as accumulation at S phase at 0.33 uM after 72 hrs by propidium iodide-staining based flow cytometry (reference value: 41.47%); assay type: functional
How it was run: (§1)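 Subconfluent HEL cells were treated for 72 h at 0.33, 1.0, 3.0 or 9.0 μM, with untreated cells as control. Cultures were pulsed with 10 μM BrdU for 30 min at 37 °C before harvest, then PBS-washed, fixed in 70% ethanol and denatured in 2 M HCl. After neutralization, cells were stained with fluorescein anti-BrdU antibody and propidium iodide. DNA content was measured by flow cytometry with 488 nm excitation.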

HEL [3] = assay: Induction of cell cycle arrest in human HEL cells assessed as accumulation at G1 phase at 1 uM after 72 hrs by propidium iodide-staining based flow cytometry (reference value: 43.12%); assay type: functional; how it was run: as §1
HEL [4] = assay: Induction of cell cycle arrest in human HEL cells assessed as accumulation at S phase at 1 uM after 72 hrs by propidium iodide-staining based flow cytometry (reference value: 41.47%); assay type: functional; how it was run: as §1
HEL [5] = assay: Induction of apoptosis in human HEL cells after 72 hrs by FITC-annexin V/propidium iodide-double staining based flow cytometry; assay type: functional, cell-based
HEL [6] = assay: Induction of apoptosis in human HEL cells assessed as viable cells at 0.33 uM after 72 hrs by FITC-annexin V/propidium iodide-double staining based flow cytometry (reference value: 93.77%); assay type: functional; conditions: read-out: Activity
HEL [7] = assay: Induction of apoptosis in human HEL cells assessed as early apoptotic cells at 0.33 uM after 72 hrs by FITC-annexin V/propidium iodide-double staining based flow cytometry (reference value: 2.23%); assay type: functional
HEL [8] = assay: Induction of apoptosis in human HEL cells assessed as late apoptotic cells at 0.33 uM after 72 hrs by FITC-annexin V/propidium iodide-double staining based flow cytometry (reference value: 1.63%); assay type: functional
HEL [9] = assay: Induction of apoptosis in human HEL cells assessed as early apoptotic cells at 3 uM after 72 hrs by FITC-annexin V/propidium iodide-double staining based flow cytometry (reference value: 2.23%); assay type: functional
HEL [10] = assay: Induction of apoptosis in human HEL cells assessed as necrotic cells at 3 uM after 72 hrs by FITC-annexin V/propidium iodide-double staining based flow cytometry (reference value: 2.40%); assay type: functional
[11] = molecular target: T1, Receptor-type tyrosine-protein kinase FLT3 (Homo sapiens, UniProt P36888); assay: Inhibition of N-terminal GST-tagged human FLT3 cytoplasmic domain (564 to 993 residues) expressed in baculovirus expression system musing FAM-labeled peptide as substrate preincubated for 10 mins followed by substrate addition measured after 1 hr in presence of ATP by mobility shift assay
T1 sequence (P36888 whole entry): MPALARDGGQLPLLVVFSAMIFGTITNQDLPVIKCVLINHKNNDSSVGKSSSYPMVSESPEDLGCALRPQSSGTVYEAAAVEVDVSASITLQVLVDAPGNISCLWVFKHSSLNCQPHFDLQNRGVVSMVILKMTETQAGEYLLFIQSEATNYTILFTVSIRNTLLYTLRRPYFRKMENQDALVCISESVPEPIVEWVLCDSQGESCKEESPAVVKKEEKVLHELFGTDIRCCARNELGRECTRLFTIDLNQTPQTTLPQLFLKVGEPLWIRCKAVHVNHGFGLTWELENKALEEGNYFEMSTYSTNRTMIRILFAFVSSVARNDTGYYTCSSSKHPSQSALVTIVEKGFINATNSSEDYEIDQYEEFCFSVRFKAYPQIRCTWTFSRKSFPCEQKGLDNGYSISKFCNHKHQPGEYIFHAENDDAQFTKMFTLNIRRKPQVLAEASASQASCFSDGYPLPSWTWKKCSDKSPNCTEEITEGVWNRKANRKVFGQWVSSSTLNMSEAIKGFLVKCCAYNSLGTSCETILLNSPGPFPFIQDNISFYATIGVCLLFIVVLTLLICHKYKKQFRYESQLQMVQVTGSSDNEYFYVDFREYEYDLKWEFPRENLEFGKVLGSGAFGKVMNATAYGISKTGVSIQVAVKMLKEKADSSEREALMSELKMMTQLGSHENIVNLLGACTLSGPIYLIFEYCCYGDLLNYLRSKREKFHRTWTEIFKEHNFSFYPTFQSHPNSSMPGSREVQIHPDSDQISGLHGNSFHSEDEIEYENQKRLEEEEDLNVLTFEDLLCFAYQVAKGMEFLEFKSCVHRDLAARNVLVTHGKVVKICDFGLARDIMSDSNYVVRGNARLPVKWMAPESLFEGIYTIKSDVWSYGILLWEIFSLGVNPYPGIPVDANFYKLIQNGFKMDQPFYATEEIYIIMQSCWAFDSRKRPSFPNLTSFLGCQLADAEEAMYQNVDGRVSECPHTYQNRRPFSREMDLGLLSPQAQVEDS
How it was run: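 Caliper mobility-shift assay with recombinant kinase in 50 mM HEPES pH 7.5, 0.0015% Brij-35. Compound was diluted from DMSO and preincubated with enzyme for 10 min at room temperature. FAM-labeled peptide plus ATP was then added and the reaction run for 1 h at 28 °C. It was stopped with an EDTA (50 mM) buffer. Conversion gave percent inhibition relative to max/min controls, and IC50 came from a four-parameter Hill fit. Duplicate wells were used.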

- IC50 [11]: 0.03 µM
Structure (SMILES): CC(=O)c1ccc(NC(=O)N2CCN(c3ccnc(Nc4ccc(N5CCOCC5)cc4)n3)CC2)cc1
- GI50 (HEL [1]): 4.3 µM
- Activity (HEL [2]): 38.62%
- Activity (HEL [3]): 61.44%
- Activity (HEL [4]): 31.59%
- Activity (HEL [5]): Dose-dependent effect
- viability at 0.33 µM (HEL [6]): 88.3%
- Activity (HEL [7]): 4.07%
- Activity (HEL [8]): 4.3%
- Activity (HEL [9]): 31.87%
- Activity (HEL [10]): 7%
